Measurements taken from the EternaBench riboswitch data.

System: MS2 coat protein
Test: apparent Kd, MS2 coat protein; higher = weaker binding; RNA-MaP array; FMN 200 µM where present
Procedure, shortened: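 The apparent Kd comes from binding curves fitted cluster by cluster, filtered, and summarised as a median. Those curves followed SNAP-549-labelled MS2 coat protein from 0.7 or 1.5 nM, doubling to 3 µM, on Illumina sequencing-chip clusters where stalled E. coli RNA polymerase had transcribed the designs, without and then with constant ligand. The buffer was 100 mM Tris-HCl pH 7.5, 80 mM KCl, 4 mM MgCl2, BSA, DTT, yeast tRNA and Tween-20, and green signal was normalised to red-channel RNA signal and control-cluster median Fmax.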

[1] = designed as: OFF switch for flavin mononucleotide, no ligand
[2] = ligand present: flavin mononucleotide, designed as: OFF switch for flavin mononucleotide
[3] = designed as: ON switch for flavin mononucleotide, no ligand
[4] = ligand present: flavin mononucleotide, designed as: ON switch for flavin mononucleotide

Sequence | apparent Kd [1] [nM] | apparent Kd [2] [nM] | apparent Kd [3] [nM] | apparent Kd [4] [nM]
GGGCUGUCAGGAUAUCCCGGGCCCGGGUAAAUUUGGGCCCGGGAGAAGGGACAUGAGGAUCACCCAUGUGGCCC | 39.2 | 40.5 |  | 
GGGCUUUGGGAGAAGGUACAUUAAAUUAGUUUAACAUGAGGAUCACCCAUGUAAGGAUAUCCCAUCUUGUAUUAUGGUACAGCC | 12.8 | 12.8 |  | 
GGGUACAUCAGAGGAUAUCAUGUAAAUACAUGAGGAUCACCCAUGUCGAUGGAGACAUCGGAGAUUGAGAAGGCCGAUGUACCG |  |  | 292 | 13.4
GGGUACAUCGGAGGAUAUCACGUAAAUACAUGAGGAUCACCCAUGUCGAUGGAGACAUCGGAGAUUGAGAAGGCCGAUGUACCG |  |  | 7.6 | 5.33
GGGUACAUCGGAGGAUAUCAUGUAAAUACAUGAGGAUCACCCAUGUCGAUGGAGACAACGGAGAUUGAGAAGGCCGAUGUACCG |  |  | 952 | 108
GGGUACAUCGGAGGAUAUCAUGUAAAUACAUGAGGAUCACCCAUGUCGAUGGAGACAUCGGAGACUGAGAAGGCCGAUGUACCG |  |  | 41.8 | 7.18
GGGUACAUCGGAGGAUAUCAUGUAAAUACAUGAGGAUCACCCAUGUCGAUGGAGACAUCGGAGAGUGAGAAGGCCGAUGUACCG |  |  | 257 | 13.3
GGGUACAUCGGAGGAUAUCAUGUAAAUACAUGAGGAUCACCCAUGUCGAUGGAGACAUCGGAGAUUGAGAAGGCCGAGGUACCG |  |  | 191 | 9.91
GGGUACAUCGGAGGAUAUCAUGUAAAUACAUGAGGAUCACCCAUGUCGAUGGAGACAUCGGAGAUUGAGAAGGCCGGUGUACCG |  |  | 165 | 9.9
GGGUACAUCGGAGGAUAUCAUGUAAAUACAUGAGGAUCACCCAUGUCGAUGGAGACAUCGGAGAUUGAGAAGGCGGAUGUACCG |  |  | 309 | 23.1
GGGUACAUCGGAGGAUAUCAUGUAUAUACAUGAGGAUCACCCAUGUCGAUGGAGACAUCGGAGAUUGAGAAGGCCGAUGUACCG |  |  | 826 | 31.5
GGGUACAUCGGAGGAUAUCAUUUAAAUACAUGAGGAUCACCCAUGUCGAUGGAGACAUCGGAGAUUGAGAAGGCCGAUGUACCG |  |  | 7.9 | 5.57
GGGUACAUGGGAGGAUAUCAUGUAAAUACAUGAGGAUCACCCAUGUCGAUGGAGACAUCGGAGAUUGAGAAGGCCGAUGUACCG |  |  | 21.1 | 37.8
GGGUAGUGAGGAUAUCGUUGUUAGGAGGAGUAGGUAGGAGGCGAGAAGGCACAUGAGGAUCACCCAUGUAUGAA | 26.8 | 29 |  | 
GGGUGACAUGAGGAUCACCCAUGUCAGGAUAUGAUACUAUGUACUUCGGUACAUAGUAUCAGAAGGGACAUCCC | 48.4 | 158 |  | 
GGGUGACAUGAGGAUCACCCAUGUCAGGAUAUGCUUGAGCUUGAGAAAUCGAGUUCGAGUAGAAGGGACUGCCC | 47.3 | 72.3 |  | 
GGGUGGCGUAGAGGAUAUAUGGUACAUGAGGAUCACCCAUGUACAUAUGAUGUUCAUGUUUAUGUAUAGAAGGCUACGUCGCUA |  |  | 10.1 | 9.76
GGGUUGGGAGGAUAUCCAAUAUAUGACAUGAGGAUCACCCAUGUUUCCACUCGUACCUCCGGAGAAGGCCCUUCCC | 19.3 | 20 |  | 
GGUACCAUCACAGGAUAUGCUAUGGUUUCCGUAGCAGAAGGGUGAUAACAUGAGGAUCACCCAUGUGGUACCGGGCGUGAGCCC |  |  | 741 | 201
GGUACCAUCACAGGAUAUGCUUUCCUUUGGGAAGCAGAAGGGUGUAACAUGAGGAUCACCCAUGUGGUGCCAGGGCGCGAGCCC |  |  | 182 | 16.8
GGUACUCAAAGAGUACCAAUACGAACAUGAGGAUCACCCAUGUAGGAUAUGAAAACGCCGGAGUAUCAGAAGGACAUGUGCCUA | 12.6 | 21.3 |  | 
GGUACUCAAAGAGUACCAAUACGAACAUGAGGAUCACCCAUGUAGGAUAUGCAAAAGCCGGAGUAGCAGAAGGACAUGUGCCUA | 12.6 | 46.4 |  | 
GGUACUCAAAGAGUACCAAUACGAACAUGAGGAUCACCCAUGUAGGAUAUGCUACUCAAAGAGUAGCAGAAGGACAUGUGCCAU | 42 | 282 |  | 
GGUACUCAAAGAGUACCAAUACGAACAUGAGGAUCACCCAUGUAGGAUAUGCUACUCAAAGAGUAGCAGAAGGACAUGUGCCCU | 60.5 | 608 |  | 
GGUACUCAAAGAGUACCAAUACGAACAUGAGGAUCACCCAUGUAGGAUAUGCUACUCACAGAGUAGCAGAAGGACAUGUGCCUA | 20.8 | 136 |  | 
GGUACUCAAAGAGUACCUAUACGAACAUGAGGAUCACCCAUGUAGGAUAUGCUACUCAAAGAGUAGCAGAAGGACAUGUGCCUA | 18.6 | 108 |  | 
GGUACUCAAAGAGUACUUGGUCGAACAUGAGGAUCACCCAUGUAGGAUAUACGAAGCAAGAAGUAGUAGAAGGACGUGUGCAGC | 12.4 | 12.1 |  | 
GGUAGACAAAGUCUACCAAUACGAACAUGAGGAUCACCCAUGUAGGAUAUGCUACUCAAAGAGUAGCAGAAGGACAUGUGUCUU | 29.5 | 160 |  | 

Sequence | apparent Kd [1] [nM] | apparent Kd [2] [nM] | apparent Kd [3] [nM] | apparent Kd [4] [nM]
GGUAUUCGAGGAUAUCGCAAACGAGACAUGAGGAUCACCCAUGUCCCUCAUGCUUGUCGGCGAGAAGGCGACAAGC | 14.8 | 17.7 |  | 
GGUCAUCAAGUCAGGAUAUCGUCUGGUCAAUCAGGCGAGAAGGGACAUGAGGAUCACCCAUGUCGACUCAUCAG | 33.9 | 139 |  | 
GGUCCACAUGAGGAUCACCCAUGUCAGGAUAUACACGGCACUAUAAUAAGUGCCACCCGUAGAAGGGACGCUGG | 17.2 | 38.5 |  | 
GGUCCUUCUGUUAGGAUAUGCUAUGGGCUUCCGCAGUAGAAGGAACAUGAGGAUCACCCAUGUCCGAUGCCGUA |  | 121 |  | 
GGUCGUCAAGUCAGGAUAUCGUUUAGUCGAUGUAACGAGAAGGGACAUGAGGAUCACCCAUGUCGUCUCAUCAG | 18.9 | 24.8 |  | 
GGUCGUCAAGUCAGGAUAUCGUUUAGUCGGUGUAACGAGAAGGGACAUGAGGAUCACCCAUGUCGUCUCAUCAG | 18.8 | 25.8 |  | 
GGUCGUCACAUAUACAUGAGGAUCACCCAUGUAAAAUAACAUGAGGAUAUGGAUCCUAAUUGGAUCCAGAAGGCAUGGACGACC |  |  | 6.29 | 5.53
GGUCGUCACAUGAACAUGAGGAUCACCCAUGUAAAUUCUCAUGAGGAUAUGGAUCCUAAUUGGAUCCAGAAGGCGUGGACGACC |  |  | 953 | 457
GGUCGUCCCAUUAACAUGAGGAUCACCCAUGUCAAAAGACAUGAGGAUAUGCAUCCUAAUUGGAUGCAGAAGGCAUGGACGACC |  |  | 1060 | 87.7
GGUGAAGCAGGAUAUGUGCCGAUAUACAUGAGGAUCACCCAUGUCAUGUAGGAACCGCGUAUAGAAGGGCUUCACC | 39.2 | 67.1 |  | 
GGUGCACGCACAGGAUAUCCGGCGGAGCUCGUCGGAGAAGGGUGACAUGAGGAUCACCCAUGUACGUGCAACUCAGUUUGAGAG |  |  | 59.8 | 32.1
GGUGCACGCACAGGAUAUCCGGCGGAGCUCGUCGGAGAAGGGUGACAUGAGGAUCACCCAUGUACGUGCAGCCAAGUUUGAGAG |  |  | 66.9 | 39.3
GGUGCAUAUGAGAAGGCGAUCAUGAAACAUGAUCGAGGAUAUCAUGUAAACAUGAGGAUCACCCAUGUAUGGGAAUAUUGCACC |  |  | 176 | 12.6
GGUGCGAUGUAGAAGGCAGAUCUGAUUCAGAUCUGAGGAUAUACAUGAGGAUCACCCAUGUUACGCACCAGCACGAGAGUGCAA | 6.18 | 11.1 |  | 
GGUGCGUAUGUGAGGAUAUGCUGGUCCUUGGAUCAGCAGAAGGCACAUGAGGAUCACCCAUGUGGUGUCGUACU | 282 | 26.1 |  | 
GGUGCGUAUGUGAGGAUAUGCUGGUCCUUGGAUCGGCAGAAGGCACAUGAGGAUCACCCAUGUGGUGUCGUACG | 59.6 | 228 |  | 
GGUGCGUAUGUGAGGAUAUGCUGGUCCUUGGAUCGGCAGAAGGCACAUGAGGAUCACCCAUGUGGUGUCGUUCC | 120 | 55.4 |  | 
GGUGCGUGUGUGAGGAUAUGCUGGUCCUUGGCUCGGCAGAAGGCACAUGAGGAUCACCCAUGUGGUGUCGUGCC | 22.8 | 49.8 |  | 
GGUGCGUUUGUGAGGAUAUGCUGGUCCUUGGAUCGGCAGAAGGCACAUGAGGAUCACCCAUGUGGUGUCGUACC | 310 | 29.6 |  | 
GGUGCGUUUGUGAGGAUAUGCUGGUCCUUGGUUCGGCAGAAGGCACAUGAGGAUCACCCAUGUGGUGUCGUCCC | 33 | 98.6 |  | 
GGUGCGUUUGUGAGGAUAUGCUGGUCCUUGGUUCGGCAGAAGGCACAUGAGGAUCACCCAUGUGGUGUCGUUCC | 15 | 23.3 |  | 
GGUGCUAUGUAGAAGGCAGAUCUGAUUCAGAUCUGAGGAUAUACAUGAGGAUCACCCAUGUUAUGCACCAGCACGAGAGUGCAA | 7.12 | 12.8 |  | 
GGUGCUAUGUAGAAGGCAGAUCUGAUUCAGAUCUGAGGAUAUACAUGAGGAUCACCCAUGUUAUGCACCAGCACGAGAGUGCAC | 7.57 | 13.3 |  | 
GGUGGACAUGAGGAUCACCCAUGUGAGGAUAUCGGCUAUCUACUCGCUGUCGGUUGCUCGAGAAGGCACAUUGU | 177 | 171 |  | 
GGUUAUUGCAAGGAUAUGCUUUUUUUUGAUAUUGCAGAAGGUGCAACAUGAGGAUCACCCAUGUUGGAGGGAUU | 30.8 | 91.8 |  | 
GGUUGACAAAGUCAACCUUAACGAACAUGAGGAUCACCCAUGUAGGAUAUGCUACUCAAAGAGUAGCAGAAGGACAUGUGUCUU | 30 | 169 |  | 
GGUUGUCAUAGUCAUCCUUUCCGUACAUGAGGAUCACCCAUGUAGGAUAUGCUACUCUCGGUGUGGCAGAAGGGCGUGUGUCUU | 18.2 | 18.8 |  | 
